PubChem BioAssay AID624073 (Broad Institute, 2012)
Calls of active or inactive are those of the source.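 Rule for the calls: active = fitted OD600 growth curve drops 35% below untreated wells at up to twice the top tested dose; inconclusive = flat curve with 30 to 70% drop, or poor fit; inactive = the rest, including rising growth signal.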

Test system: not listed separately
Assay: iron-limited growth inhibition, wild-type PAK – whole organism, PAK strain, OD600, EDDHA, dry powder, set 3, dose response (AID 624073)
Conditions: P. aeruginosa PAK growth with EDDHA, OD600, 28 h; at 100 µM (top of the series)
Procedure, shortened: (§1)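 material = Pseudomonas aeruginosa PAK wild-type strain, whole bacterial cells | medium = Succinate-based M9 minimal medium adjusted to pH 7.0 | probe or stimulus = iron chelator EDDHA at 2 µM in the medium | times = compound exposure of 28 h at 30 °C, humidified | read-out = bacterial growth measured as OD600 absorbance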

For `COCCNC(C#N)c1ccc(Cl)cc1` (stereo unspecified), which activity change, negative = inhibition is on record?
Its activity change, negative = inhibition is -2.37% (inactive).

With `CCCCC(C#N)c1ccc(F)cn1` (stereo unspecified) as the compound, how does the activity change, negative = inhibition read?
Its activity change, negative = inhibition is -13.8% (inactive).

Which activity change, negative = inhibition does the source give for `COCCC(C#N)c1ccc(F)cc1` (stereo unspecified) here?
The activity change, negative = inhibition was 1.49% (inactive).

Test system: P. aeruginosa PAK growth with EDDHA, OD600, 28 h
Assay: as above
Conditions: not given
Procedure, shortened: as §1

Which AC35 does the source give for `N#CC(c1ccc(F)cc1)c1cccc(C(F)(F)F)n1` (stereo unspecified) here?
Its AC35 is 15.4 µM.

For `N#CC(c1cccc(Cl)n1)c1ccc(Cl)cc1F` (stereo unspecified), which AC35 is on record?
Its AC35 is 47.5 µM.

Which AC35 does the source give for `N#CC(c1ccc(Cl)cc1)c1cccc(C(F)(F)F)n1` (stereo unspecified) here?
Its AC35 is 12.8 µM.

Which AC35 does the source give for `N#CC(c1cccc(C(F)(F)F)n1)c1ccc(Cl)cc1F` (stereo unspecified) here?
The AC35 was 13.7 µM.

With `CCCCC(c1ccc(Cl)cc1)c1nn[nH]n1` (stereo unspecified) as the compound, how does the AC35 read?
The AC35 was > 100 µM (inactive).

For `N#CC(c1ccc(Cl)cc1)c1ccc(Cl)cn1` (stereo unspecified), which AC35 is on record?
The AC35 was 87.7 µM.

For `N#CC(c1ccc(Cl)cc1)c1cccc(Cl)n1` (stereo unspecified), which AC35 is on record?
Its AC35 is 40.9 µM.

Which AC35 does the source give for `N#CC(c1ccc(Cl)cc1)c1ncccc1Cl` (stereo unspecified) here?
The AC35 was 77.8 µM.
